Assay results reported in ChEMBL document CHEMBL1649420, “Identifying chelators for metalloprotein inhibitors using a fragment-based approach” (J Med Chem, 2011).

Experiments:
[1] = target: Matrix metalloproteinase-9 (Homo sapiens) (UniProt P14780); details: at 1 mM;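 also: recombinant human MMP9, activity read after 30 min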
[2] = target: T1, Interstitial collagenase (Homo sapiens) (UniProt P03956); details: at 1 mM;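 also: recombinant human enzyme, with inhibition measured after 30 min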
T1 sequence (whole entry): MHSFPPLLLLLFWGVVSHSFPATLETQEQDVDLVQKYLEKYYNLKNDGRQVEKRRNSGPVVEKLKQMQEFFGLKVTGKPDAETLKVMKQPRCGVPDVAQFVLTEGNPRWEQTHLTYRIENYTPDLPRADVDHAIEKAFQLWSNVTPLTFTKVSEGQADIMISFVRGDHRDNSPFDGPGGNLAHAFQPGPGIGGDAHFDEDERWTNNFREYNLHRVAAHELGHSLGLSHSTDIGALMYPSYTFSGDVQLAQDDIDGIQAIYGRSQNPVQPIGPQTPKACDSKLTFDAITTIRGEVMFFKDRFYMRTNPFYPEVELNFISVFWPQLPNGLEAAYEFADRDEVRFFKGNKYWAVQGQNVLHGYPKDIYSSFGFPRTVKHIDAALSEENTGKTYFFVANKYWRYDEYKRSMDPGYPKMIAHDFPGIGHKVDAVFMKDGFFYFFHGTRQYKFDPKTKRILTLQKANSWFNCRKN

[3] = target: T2, Lethal factor (Bacillus anthracis) (UniProt P15917); details: at 1 mM
T2 sequence (whole entry): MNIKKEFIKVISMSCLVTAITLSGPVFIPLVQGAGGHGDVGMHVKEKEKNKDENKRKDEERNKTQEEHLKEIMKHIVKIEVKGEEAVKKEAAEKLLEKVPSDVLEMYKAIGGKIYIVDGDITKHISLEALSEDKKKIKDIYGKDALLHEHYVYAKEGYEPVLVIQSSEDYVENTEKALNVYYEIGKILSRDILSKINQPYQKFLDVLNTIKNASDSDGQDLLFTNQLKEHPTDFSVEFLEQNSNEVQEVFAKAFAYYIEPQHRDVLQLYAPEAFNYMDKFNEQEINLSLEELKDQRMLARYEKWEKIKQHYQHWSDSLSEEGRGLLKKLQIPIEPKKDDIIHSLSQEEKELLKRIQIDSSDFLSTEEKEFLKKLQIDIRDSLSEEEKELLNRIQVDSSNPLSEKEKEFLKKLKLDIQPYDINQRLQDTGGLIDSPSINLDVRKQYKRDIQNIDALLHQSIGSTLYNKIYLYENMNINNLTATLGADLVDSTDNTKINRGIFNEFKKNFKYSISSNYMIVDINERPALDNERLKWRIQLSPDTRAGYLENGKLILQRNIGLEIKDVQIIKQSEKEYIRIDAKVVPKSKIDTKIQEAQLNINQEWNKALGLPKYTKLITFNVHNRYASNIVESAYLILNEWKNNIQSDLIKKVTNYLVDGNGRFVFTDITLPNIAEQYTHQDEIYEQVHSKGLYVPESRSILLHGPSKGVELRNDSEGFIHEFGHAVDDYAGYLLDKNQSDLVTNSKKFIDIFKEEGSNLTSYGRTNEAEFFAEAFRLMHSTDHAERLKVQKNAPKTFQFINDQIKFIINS

[4] = target: T3, Nitric oxide synthase, inducible (Mus musculus) (UniProt P29477); details: at 1 mM;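 also: recombinant enzyme, activity read out colorimetrically after 40 min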
T3 sequence (whole entry): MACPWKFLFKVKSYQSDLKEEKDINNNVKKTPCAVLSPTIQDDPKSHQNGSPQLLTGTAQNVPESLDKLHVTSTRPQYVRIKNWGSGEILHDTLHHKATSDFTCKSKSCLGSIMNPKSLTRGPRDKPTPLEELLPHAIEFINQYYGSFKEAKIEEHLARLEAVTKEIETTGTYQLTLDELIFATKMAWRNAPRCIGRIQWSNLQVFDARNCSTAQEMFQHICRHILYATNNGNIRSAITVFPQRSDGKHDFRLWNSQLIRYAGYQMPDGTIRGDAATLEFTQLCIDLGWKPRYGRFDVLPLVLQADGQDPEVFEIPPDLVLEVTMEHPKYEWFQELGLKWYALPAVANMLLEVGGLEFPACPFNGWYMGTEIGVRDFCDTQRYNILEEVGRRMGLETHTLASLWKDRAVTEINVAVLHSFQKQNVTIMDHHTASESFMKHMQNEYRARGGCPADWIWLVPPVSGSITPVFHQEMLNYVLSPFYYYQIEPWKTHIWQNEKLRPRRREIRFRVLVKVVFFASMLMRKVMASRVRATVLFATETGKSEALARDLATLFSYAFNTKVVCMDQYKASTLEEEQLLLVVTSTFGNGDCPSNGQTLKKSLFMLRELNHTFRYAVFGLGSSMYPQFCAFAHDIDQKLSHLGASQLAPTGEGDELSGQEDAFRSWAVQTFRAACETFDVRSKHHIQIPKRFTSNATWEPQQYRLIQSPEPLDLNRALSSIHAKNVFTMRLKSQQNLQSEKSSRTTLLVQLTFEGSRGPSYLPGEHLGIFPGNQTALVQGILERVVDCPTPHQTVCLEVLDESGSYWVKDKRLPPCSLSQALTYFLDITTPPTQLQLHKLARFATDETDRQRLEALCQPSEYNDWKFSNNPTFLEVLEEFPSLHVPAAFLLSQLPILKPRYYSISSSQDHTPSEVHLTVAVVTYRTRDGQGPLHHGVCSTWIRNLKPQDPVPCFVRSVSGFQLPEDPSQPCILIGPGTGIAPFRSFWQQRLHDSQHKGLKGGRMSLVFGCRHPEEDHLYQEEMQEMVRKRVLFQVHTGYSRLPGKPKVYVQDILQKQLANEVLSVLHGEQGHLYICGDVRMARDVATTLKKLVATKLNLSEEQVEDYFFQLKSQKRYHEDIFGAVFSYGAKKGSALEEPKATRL

[5] = target: T4, Tyrosinase (Agaricus bisporus) (UniProt O42713); details: at 1 mM;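 also: inhibition measured at 10 min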
T4 sequence (whole entry): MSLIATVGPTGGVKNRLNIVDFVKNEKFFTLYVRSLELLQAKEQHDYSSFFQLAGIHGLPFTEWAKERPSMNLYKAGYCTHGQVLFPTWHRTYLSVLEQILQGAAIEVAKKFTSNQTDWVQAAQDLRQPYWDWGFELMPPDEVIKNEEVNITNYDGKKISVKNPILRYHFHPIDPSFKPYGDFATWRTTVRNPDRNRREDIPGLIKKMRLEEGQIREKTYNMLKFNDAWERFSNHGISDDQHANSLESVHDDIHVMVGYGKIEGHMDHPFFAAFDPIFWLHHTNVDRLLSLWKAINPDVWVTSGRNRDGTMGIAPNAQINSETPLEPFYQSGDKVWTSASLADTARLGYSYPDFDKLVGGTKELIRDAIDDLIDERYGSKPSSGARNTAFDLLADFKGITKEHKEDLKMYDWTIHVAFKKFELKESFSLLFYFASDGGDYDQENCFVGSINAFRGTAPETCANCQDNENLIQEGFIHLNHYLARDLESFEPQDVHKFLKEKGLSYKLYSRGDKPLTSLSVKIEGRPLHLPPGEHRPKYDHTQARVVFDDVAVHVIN

[6] = target: Stromelysin-1 (Homo sapiens) (UniProt P08254); details: at 1 mM;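 also: recombinant enzyme, inhibition read after a 30 min incubation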
Stromelysin-1 (Homo sapiens), sequence (P08254 100-477 limits assumed): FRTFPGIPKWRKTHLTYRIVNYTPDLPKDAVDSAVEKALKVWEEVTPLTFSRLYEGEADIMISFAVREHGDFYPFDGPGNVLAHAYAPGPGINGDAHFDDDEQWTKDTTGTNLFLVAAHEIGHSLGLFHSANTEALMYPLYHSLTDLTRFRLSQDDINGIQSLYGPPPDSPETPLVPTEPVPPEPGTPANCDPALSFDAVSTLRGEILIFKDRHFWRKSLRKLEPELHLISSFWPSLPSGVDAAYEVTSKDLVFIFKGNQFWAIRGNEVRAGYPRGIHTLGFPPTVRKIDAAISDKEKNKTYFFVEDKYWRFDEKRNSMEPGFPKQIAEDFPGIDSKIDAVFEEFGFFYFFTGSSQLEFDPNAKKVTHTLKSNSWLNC

[7] = target: T5, Polyunsaturated fatty acid 5-lipoxygenase (Homo sapiens) (UniProt P09917); assay: Inhibition of human recombinant 5-lipoxygenase at 1 mM after 10 mins by fluorescence assay
T5 sequence (whole entry): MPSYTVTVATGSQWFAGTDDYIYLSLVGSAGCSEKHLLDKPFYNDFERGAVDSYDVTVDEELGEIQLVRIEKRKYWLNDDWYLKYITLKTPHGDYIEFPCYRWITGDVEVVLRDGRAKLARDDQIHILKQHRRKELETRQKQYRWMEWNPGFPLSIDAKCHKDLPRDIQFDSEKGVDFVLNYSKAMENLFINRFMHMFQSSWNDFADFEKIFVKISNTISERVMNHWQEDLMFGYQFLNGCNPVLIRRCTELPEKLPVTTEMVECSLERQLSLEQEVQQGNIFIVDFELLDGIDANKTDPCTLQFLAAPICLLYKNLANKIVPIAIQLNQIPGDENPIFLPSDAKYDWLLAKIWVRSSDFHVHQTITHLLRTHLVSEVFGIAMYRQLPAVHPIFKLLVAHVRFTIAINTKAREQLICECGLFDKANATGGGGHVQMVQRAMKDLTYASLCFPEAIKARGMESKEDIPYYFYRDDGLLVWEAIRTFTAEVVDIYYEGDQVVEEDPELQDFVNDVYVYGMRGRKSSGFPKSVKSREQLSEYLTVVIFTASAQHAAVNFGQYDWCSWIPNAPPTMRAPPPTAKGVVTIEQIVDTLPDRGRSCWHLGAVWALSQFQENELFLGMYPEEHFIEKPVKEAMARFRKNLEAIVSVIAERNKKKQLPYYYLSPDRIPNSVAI

[8] = target: Neutrophil collagenase (Homo sapiens) (UniProt P22894); details: at 1 mM;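 also: recombinant human MMP8 enzyme, percent inhibition read after 30 min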
Neutrophil collagenase (Homo sapiens), sequence (P22894 101-467 limits assumed): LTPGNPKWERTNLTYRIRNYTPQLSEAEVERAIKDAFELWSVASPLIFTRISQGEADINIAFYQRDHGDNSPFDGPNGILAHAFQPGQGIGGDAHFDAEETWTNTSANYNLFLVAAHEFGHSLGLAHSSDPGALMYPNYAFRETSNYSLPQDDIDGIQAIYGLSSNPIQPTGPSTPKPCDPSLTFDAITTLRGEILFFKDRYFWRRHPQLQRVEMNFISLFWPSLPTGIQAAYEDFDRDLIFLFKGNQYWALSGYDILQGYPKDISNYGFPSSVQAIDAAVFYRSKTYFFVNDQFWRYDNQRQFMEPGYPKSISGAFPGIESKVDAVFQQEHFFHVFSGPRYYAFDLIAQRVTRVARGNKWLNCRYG

[9] = target: T6, 72 kDa type IV collagenase (Homo sapiens, UniProt P08253); details: at 1 mM
Target sequence in this assay (P08253 110-660 limits assumed): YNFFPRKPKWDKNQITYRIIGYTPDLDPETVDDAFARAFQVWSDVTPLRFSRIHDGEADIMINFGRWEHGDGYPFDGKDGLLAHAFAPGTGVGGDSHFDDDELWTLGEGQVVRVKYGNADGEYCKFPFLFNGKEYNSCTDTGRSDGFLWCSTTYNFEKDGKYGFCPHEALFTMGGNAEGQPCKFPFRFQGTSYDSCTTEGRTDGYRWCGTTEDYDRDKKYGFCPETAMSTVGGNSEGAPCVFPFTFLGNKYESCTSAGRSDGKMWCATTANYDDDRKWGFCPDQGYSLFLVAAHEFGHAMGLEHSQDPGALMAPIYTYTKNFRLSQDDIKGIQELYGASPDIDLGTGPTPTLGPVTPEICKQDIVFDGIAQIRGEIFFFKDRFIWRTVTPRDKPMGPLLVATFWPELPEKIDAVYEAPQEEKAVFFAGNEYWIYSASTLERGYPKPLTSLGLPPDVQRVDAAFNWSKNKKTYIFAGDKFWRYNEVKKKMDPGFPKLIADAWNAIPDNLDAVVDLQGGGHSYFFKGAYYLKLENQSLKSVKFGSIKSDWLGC

[10] = target: T6, 72 kDa type IV collagenase; assay: Inhibition of human recombinant MMP2 after 30 mins
Procedure, shortened: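 Enzyme (1.16 U) preincubated 30 min at 37 °C with fragment in 50 mM HEPES, 10 mM CaCl2, 0.05% Brij-35, pH 7.5. Fluorogenic Mca peptide substrate (4 μM final) then added. Rate of fluorescence increase compared with no-inhibitor control (100%). Single-point 25 μM final for the 8-hydroxyquinoline sublibrary. IC50 fitted to dose-response curves from serial dilutions of DMSO stocks.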
Target sequence in this assay (P08253 whole entry): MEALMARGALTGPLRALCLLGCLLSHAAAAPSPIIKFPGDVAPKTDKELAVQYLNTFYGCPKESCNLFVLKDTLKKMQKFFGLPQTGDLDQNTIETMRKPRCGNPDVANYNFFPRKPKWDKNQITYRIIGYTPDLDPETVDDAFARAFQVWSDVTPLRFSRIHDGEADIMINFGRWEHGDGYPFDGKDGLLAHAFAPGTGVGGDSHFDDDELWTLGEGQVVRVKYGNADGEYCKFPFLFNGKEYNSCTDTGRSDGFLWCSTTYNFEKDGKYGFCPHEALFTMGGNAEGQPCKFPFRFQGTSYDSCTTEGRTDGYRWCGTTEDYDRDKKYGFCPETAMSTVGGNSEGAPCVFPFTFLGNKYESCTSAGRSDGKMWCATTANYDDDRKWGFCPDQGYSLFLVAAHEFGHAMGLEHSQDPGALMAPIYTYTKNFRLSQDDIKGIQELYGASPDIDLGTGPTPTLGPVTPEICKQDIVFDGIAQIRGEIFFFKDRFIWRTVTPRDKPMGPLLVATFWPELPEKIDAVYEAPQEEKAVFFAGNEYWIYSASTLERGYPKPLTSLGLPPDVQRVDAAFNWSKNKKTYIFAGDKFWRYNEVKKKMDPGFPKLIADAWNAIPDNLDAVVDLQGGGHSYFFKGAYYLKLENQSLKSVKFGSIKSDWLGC

Matrix metalloproteinase-9 (Homo sapiens), sequence (P14780 whole entry): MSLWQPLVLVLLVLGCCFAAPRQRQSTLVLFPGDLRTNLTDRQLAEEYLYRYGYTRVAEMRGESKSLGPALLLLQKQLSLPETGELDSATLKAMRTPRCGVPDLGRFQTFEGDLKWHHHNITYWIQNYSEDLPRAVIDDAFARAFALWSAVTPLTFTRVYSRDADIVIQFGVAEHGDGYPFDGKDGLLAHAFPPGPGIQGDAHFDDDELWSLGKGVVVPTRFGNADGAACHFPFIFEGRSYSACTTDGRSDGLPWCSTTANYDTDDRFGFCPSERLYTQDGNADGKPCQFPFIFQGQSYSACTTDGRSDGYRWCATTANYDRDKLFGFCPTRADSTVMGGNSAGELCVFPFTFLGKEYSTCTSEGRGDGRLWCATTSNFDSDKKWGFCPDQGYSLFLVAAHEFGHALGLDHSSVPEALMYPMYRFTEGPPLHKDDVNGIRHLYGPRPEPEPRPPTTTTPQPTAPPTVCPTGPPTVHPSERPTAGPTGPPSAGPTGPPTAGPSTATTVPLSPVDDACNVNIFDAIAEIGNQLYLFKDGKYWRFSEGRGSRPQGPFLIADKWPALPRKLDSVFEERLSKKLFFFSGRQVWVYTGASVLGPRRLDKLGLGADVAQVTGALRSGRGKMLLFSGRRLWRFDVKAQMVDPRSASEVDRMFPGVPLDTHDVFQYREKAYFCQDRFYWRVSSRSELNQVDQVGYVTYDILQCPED

Structure (SMILES) | inhibition [1] | inhibition [2] | inhibition [3] | inhibition [4] | inhibition [5] | inhibition [6] | inhibition [7] | inhibition [8] | inhibition [9] | IC50 [10]
Cc1ccc(C(=O)O)c(O)c1 | 10% | 8% | 11% | 15% | 97% | -1% | 17% | 16% | – | –
O=C(O)c1nc(Cl)ccc1Cl | 18% | 12% | – | 20% | 96% | 0% | 27% | 18% | 0% | –
O=C(O)c1cccc2cccnc12 | 31% | 36% | – | 11% | -2% | 77% | 23% | 38% | 25% | –
Cc1nc(O)cc(O)n1 | 4% | 14% | – | 1% | 12% | 22% | 62% | 14% | 2% | –
CC(=O)NO [ACETOHYDROXAMIC ACID] | – | 10% | 25% | 4% | -2% | 5% | – | 5% | 4% | 15 mM
Cc1cccc(C(=O)O)n1 | -6% | -9% | 47% | 8% | 25% | 48% | 21% | 3% | – | –
O=C(O)c1cccc(O)n1 | 16% | 16% | 81% | 6% | 95% | 0% | 38% | 20% | – | –
O=C(O)c1c(O)cccc1O | – | 0% | 15% | 17% | 95% | -4% | 38% | -5% | -6% | –
CCC(C(C)=O)C(C)=O | 1% | 7% | 4% | -1% | 85% | 6% | 62% | 3% | – | –
Oc1cccnc1O | 21% | 8% | – | 0% | -9% | -7% | 90% | 7% | – | –
O=c1[nH]ccc(=S)[nH]1 | – | – | – | – | – | – | – | – | – | 0.121 mM
COc1ccccc1O | -6% | 8% | 13% | 13% | – | -4% | 60% | 4% | -5% | –
CC(=O)CC(C)=O | – | 10% | 5% | -6% | 77% | -4% | 42% | -6% | -5% | –
O=C(O)c1cccnc1C(=O)O | -8% | 4% | 49% | 5% | 98% | – | 30% | 14% | – | –
O=C(O)c1ccc[nH]1 | – | 8% | 11% | 7% | 69% | -8% | 48% | – | 1% | –
CC(=O)C(Cl)C(C)=O | – | 11% | 9% | 80% | 86% | -6% | 52% | -7% | -9% | –
